Source: ChEMBL document CHEMBL1811756, “Discovery of novel c-Met kinase inhibitors bearing a thieno[2,3-d]pyrimidine or furo[2,3-d]pyrimidine scaffold” (Bioorg Med Chem, 2011)
The source made the active and inactive calls. The calls are words filed in the database; no cut-off is given here.

Experiments:
[1] = target: T1, Hepatocyte growth factor receptor (Homo sapiens, UniProt P08581); assay: Inhibition of c-Met after 60 mins by ELISA
In short: (§1)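 ELISA on plates pre-coated with Poly(Glu,Tyr) 4:1 at 20 µg/mL. Detection used anti-phosphotyrosine PY99, then HRP anti-mouse IgG and o-phenylenediamine/H₂O₂, read at 490 nm. IC50 was calculated by the Logit method from ≥3 independent tests at six concentrations each.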

[2] = target: T1, Hepatocyte growth factor receptor; assay: Inhibition of c-Met at 10 uM after 60 mins by ELISA
In short: (§2)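 c-Met tyrosine kinase ELISA with Poly(Glu,Tyr) 4:1 substrate and 10 µM ATP in HEPES pH 7.4 buffer with Mg²⁺/Mn²⁺, run 60 min at 37 °C. Phosphotyrosine was detected with PY99 and an HRP secondary antibody, read at 490 nm. Percent inhibition was measured at a single compound concentration.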

[3] = target: T1, Hepatocyte growth factor receptor; assay: Inhibition of c-Met at 1 uM after 60 mins by ELISA; in short: as §2
[4] = system: BaF3; assay: Antiproliferative activity against […] BAF3 cells expressing TPR-Met assessed as inhibition of cell growth at 1 uM; format: functional; conditions: Mus musculus
In short: (§3)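 BaF3 cells stably expressing TPR-Met were seeded in 96-well plates. Next day they were exposed to compound at 10, 1 or 0.1 µM for 72 h. Growth was read by MTT at A570. Inhibition (%) = [1 − (A570/A570 control)] × 100.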

[5] = system: BaF3; assay: Antiproliferative activity against […] BAF3 cells expressing TPR-Met assessed as inhibition of cell growth at 10 uM; format: functional; conditions: Mus musculus; in short: as §3
[6] = system: BaF3; assay: Antiproliferative activity against […] BAF3 cells expressing TPR-Met assessed as inhibition of cell growth at 0.1 uM; format: functional; conditions: Mus musculus; in short: as §3
[7] = target: Receptor tyrosine-protein kinase erbB-4 (Homo sapiens, UniProt Q15303); assay: Inhibition of ERBB4; in short: as §1
[8] = target: Proto-oncogene tyrosine-protein kinase receptor Ret (Homo sapiens, UniProt P07949); assay: Inhibition of RET; in short: as §1
Proto-oncogene tyrosine-protein kinase receptor Ret, sequence (P07949 whole entry): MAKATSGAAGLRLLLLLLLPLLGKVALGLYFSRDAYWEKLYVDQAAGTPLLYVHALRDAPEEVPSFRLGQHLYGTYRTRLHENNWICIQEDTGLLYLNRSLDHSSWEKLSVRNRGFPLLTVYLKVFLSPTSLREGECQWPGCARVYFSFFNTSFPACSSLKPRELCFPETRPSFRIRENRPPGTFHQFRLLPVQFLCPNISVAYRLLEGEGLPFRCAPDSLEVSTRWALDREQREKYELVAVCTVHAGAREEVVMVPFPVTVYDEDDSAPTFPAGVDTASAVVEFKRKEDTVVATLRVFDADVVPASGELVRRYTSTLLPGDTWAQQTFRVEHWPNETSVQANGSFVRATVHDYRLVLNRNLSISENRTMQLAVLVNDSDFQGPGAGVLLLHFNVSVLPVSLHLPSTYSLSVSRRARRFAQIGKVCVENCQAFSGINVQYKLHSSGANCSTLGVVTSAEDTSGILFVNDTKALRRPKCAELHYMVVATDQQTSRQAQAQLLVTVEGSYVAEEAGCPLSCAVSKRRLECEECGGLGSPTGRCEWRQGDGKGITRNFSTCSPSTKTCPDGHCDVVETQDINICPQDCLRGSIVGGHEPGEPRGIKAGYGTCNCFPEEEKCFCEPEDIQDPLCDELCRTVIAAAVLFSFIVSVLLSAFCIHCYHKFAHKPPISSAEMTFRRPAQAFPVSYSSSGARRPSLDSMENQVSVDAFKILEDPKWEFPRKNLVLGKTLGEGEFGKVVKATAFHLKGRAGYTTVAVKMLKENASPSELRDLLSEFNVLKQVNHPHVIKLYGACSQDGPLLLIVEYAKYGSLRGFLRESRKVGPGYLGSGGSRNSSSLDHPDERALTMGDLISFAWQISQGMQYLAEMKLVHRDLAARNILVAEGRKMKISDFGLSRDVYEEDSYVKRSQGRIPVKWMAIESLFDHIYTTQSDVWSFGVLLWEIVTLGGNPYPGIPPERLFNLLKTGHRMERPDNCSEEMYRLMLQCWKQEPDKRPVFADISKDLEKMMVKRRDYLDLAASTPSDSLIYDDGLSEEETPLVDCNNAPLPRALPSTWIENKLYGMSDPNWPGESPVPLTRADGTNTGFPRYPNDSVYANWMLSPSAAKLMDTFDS

[9] = target: Tyrosine-protein kinase ABL1 (Homo sapiens, UniProt P00519); assay: Inhibition of Abl; in short: as §1
Tyrosine-protein kinase ABL1, sequence (P00519 whole entry): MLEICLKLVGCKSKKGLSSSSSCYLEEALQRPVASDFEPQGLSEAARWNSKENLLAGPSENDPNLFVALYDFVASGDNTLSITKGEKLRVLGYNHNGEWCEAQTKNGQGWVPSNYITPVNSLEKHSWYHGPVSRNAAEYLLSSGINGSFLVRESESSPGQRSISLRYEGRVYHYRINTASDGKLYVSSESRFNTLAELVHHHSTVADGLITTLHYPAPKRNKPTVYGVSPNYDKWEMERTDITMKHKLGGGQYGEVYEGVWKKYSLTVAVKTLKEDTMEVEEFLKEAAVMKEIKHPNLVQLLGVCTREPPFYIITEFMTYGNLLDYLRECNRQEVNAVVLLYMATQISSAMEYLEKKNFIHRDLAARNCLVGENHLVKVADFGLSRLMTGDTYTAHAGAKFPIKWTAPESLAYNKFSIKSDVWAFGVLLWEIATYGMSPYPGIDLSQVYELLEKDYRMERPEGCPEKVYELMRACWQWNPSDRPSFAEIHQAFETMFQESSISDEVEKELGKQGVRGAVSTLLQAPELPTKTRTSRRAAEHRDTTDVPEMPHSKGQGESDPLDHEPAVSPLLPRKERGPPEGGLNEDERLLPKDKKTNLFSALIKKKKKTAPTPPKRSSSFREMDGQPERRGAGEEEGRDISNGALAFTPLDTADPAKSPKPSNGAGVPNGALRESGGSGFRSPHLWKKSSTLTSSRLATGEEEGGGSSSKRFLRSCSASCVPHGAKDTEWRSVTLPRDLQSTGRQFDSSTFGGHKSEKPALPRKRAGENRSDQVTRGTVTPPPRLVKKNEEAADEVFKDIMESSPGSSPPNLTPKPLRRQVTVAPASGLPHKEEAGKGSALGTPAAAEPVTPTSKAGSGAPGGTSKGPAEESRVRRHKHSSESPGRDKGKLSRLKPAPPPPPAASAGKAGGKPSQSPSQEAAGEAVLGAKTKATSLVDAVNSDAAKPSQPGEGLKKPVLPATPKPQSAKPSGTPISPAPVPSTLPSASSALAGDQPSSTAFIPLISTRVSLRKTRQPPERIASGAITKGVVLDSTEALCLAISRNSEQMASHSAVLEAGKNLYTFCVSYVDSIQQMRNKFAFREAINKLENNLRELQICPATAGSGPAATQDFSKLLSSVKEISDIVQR

[10] = target: Ephrin type-A receptor 2 (Homo sapiens, UniProt P29317); assay: Inhibition of EPHA2; in short: as §1
Ephrin type-A receptor 2, sequence (P29317 whole entry): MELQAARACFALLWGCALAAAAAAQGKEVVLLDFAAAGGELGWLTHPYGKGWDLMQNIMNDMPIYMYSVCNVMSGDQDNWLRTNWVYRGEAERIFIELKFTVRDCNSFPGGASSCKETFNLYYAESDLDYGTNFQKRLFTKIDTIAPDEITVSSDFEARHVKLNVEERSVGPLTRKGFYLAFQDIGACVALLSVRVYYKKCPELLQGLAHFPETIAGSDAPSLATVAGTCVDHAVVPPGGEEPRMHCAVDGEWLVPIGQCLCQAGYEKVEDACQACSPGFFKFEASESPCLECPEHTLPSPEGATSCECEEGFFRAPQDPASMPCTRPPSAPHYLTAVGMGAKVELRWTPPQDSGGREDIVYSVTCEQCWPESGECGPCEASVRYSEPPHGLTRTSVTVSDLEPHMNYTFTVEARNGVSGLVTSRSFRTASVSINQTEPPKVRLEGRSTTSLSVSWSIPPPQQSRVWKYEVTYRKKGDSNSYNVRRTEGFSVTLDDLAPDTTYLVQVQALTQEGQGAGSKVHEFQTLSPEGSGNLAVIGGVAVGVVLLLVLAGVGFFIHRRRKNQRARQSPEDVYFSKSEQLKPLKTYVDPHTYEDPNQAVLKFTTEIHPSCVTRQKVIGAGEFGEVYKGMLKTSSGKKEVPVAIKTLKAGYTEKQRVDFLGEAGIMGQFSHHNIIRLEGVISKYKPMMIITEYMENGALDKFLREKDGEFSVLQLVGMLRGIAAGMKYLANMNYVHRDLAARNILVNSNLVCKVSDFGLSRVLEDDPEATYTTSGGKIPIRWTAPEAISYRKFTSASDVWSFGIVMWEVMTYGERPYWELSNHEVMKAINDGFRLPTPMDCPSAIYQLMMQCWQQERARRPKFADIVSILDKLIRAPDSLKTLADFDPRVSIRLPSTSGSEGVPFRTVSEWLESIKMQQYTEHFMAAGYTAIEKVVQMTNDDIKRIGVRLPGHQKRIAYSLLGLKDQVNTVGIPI

[11] = target: Proto-oncogene tyrosine-protein kinase Src (Homo sapiens, UniProt P12931); assay: Inhibition of c-SRC; in short: as §1
[12] = Aqueous solubility of the compound; format: physicochemical; conditions: buffer
[13] = target: Platelet-derived growth factor receptor alpha (Homo sapiens, UniProt P16234); assay: Inhibition of PDGFRalpha; in short: as §1
[14] = target: Macrophage-stimulating protein receptor (Homo sapiens, UniProt Q04912); assay: Inhibition of RON; in short: as §1
[15] = Oral bioavailability in mouse at 20 mg/kg; format: ADME, organism-based; conditions: in vivo
In short: (§4)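 Pharmacokinetics were run in mice after a single dose of 10 mg/kg iv or 20 mg/kg po.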

[16] = target: Receptor tyrosine-protein kinase erbB-2 (Homo sapiens, UniProt P04626); assay: Inhibition of ERBB2; in short: as §1
[17] = target: T2, Ephrin type-B receptor 2 (Homo sapiens, UniProt P29323); assay: Inhibition of EPHB2; in short: as §1
T2 sequence (P29323 whole entry): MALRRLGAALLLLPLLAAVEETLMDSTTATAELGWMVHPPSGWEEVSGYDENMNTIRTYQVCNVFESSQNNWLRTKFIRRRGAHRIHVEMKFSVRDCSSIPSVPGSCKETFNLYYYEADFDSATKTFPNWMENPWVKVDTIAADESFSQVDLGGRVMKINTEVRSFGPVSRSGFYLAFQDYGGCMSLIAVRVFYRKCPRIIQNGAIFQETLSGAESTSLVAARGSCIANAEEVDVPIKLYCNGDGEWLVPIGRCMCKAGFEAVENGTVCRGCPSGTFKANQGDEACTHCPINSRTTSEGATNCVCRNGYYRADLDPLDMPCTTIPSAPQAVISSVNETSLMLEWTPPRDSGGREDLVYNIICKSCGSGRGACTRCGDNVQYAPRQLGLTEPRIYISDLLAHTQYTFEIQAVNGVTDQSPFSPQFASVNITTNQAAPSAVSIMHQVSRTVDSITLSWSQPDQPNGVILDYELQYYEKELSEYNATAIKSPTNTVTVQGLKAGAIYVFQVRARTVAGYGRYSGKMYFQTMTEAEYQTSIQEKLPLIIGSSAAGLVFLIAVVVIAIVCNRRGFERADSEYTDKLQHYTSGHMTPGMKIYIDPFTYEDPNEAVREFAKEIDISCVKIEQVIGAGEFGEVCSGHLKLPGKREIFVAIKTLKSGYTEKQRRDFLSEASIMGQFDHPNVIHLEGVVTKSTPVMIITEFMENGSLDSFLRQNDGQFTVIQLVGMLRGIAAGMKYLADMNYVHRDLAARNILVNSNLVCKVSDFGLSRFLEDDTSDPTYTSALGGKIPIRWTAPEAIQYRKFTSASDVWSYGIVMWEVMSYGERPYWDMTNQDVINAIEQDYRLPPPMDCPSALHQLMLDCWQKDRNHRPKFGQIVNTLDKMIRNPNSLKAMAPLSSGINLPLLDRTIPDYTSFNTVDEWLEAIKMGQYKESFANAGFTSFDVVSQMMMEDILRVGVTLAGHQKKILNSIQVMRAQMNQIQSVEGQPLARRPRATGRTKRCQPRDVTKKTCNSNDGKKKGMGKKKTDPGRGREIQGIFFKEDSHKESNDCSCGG

[18] = system: Mus musculus; assay: Toxicity in nude mouse xenografted with human U87MG cells assessed as body weight loss at 100 mg/kg, ip for 3 weeks; format: organism-based, U-87MG ATCC; design: dose 100 mg/kg, route intraperitoneal; conditions: in vivo, 504 h
In short: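 Nude mice bearing U-87MG tumor fragments were dosed ip 7 days/week for 3 weeks, n = 6 per group, versus vehicle controls. Body weight was monitored during treatment.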

[19] = target: T1, Hepatocyte growth factor receptor; conditions: BaF3, 0.1 to 10 uM
[20] = target: Vascular endothelial growth factor receptor 1 (Homo sapiens, UniProt P17948); assay: Inhibition of FLT1; in short: as §1
[21] = Clearance in mouse at 10 mg/kg, iv; format: ADME, organism-based; design: dose 10 mg/kg, route intravenous; conditions: in vivo; in short: as §4
[22] = Half life in mouse at 10 mg/kg, iv and 20 mg/kg, po; format: ADME, organism-based; conditions: in vivo; in short: as §4
[23] = target: Insulin-like growth factor 1 receptor (Homo sapiens, UniProt P08069); assay: Inhibition of IGF1R; in short: as §1
[24] = target: Fibroblast growth factor receptor 1 (Homo sapiens, UniProt P11362); assay: Inhibition of FGFR1; in short: as §1
[25] = target: T1, Hepatocyte growth factor receptor; conditions: BaF3, 0.1-10 uM
[26] = Antitumor activity against human U87MG cells xenografted in nude mouse assessed as inhibition of tumor growth at 100 mg/kg; format: functional, U-87MG ATCC; conditions: U-87 MG

T1 sequence (P08581 whole entry): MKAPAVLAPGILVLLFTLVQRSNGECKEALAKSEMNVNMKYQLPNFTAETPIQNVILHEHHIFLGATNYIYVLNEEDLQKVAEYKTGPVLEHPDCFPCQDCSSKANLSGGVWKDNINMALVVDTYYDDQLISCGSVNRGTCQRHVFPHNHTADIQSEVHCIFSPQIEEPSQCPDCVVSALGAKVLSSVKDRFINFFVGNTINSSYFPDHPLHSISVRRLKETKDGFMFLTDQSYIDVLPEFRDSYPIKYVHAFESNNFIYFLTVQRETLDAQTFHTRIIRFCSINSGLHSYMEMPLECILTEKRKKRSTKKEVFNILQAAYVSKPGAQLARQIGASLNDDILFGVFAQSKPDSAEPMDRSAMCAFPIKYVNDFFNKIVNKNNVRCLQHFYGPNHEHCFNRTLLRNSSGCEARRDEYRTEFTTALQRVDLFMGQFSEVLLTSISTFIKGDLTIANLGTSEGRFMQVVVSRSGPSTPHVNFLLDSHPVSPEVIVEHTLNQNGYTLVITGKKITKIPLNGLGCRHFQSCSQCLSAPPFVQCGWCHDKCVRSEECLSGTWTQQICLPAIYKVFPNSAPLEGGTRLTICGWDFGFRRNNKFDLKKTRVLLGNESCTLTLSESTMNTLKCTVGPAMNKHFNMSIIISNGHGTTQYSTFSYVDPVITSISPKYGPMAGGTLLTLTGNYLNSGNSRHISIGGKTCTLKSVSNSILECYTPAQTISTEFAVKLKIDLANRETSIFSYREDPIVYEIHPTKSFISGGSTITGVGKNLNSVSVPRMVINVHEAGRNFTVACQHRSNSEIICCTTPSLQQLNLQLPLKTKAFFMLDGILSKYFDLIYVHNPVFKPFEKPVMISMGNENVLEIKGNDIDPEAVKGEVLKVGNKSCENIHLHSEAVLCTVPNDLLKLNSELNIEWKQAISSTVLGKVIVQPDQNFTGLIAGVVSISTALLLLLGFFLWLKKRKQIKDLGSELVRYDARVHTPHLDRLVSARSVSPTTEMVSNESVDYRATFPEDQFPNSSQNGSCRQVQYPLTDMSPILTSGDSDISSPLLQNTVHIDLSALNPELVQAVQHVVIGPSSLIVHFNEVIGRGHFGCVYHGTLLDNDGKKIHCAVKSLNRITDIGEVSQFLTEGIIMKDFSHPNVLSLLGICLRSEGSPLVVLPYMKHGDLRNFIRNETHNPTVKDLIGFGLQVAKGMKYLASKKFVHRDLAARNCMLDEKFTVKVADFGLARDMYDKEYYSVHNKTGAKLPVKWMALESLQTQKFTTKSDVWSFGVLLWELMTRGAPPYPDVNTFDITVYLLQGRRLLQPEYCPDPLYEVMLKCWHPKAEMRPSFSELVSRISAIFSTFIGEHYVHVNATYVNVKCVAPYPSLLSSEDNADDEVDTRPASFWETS

Row | SMILES | IC50 [1] | inhibition [2] | inhibition at 1 µM [4] | inhibition at 10 µM [5] | inhibition at 0.1 µM [6] | further results
1 | O=C(Nc1ccc(Oc2ncnc3sc4c(c23)CCC4)c(F)c1)c1cccn(-c2ccc(F)cc2)c1=O | > 10 µM | 12.3% |  |  |  | 
2 | COc1nc(Oc2ccc(NC(=O)c3cccn(-c4ccc(F)cc4)c3=O)cc2F)c2c(-c3ccccc3)coc2n1 | > 10 µM | 31.7% |  |  |  | 
3 | O=C(Nc1ccc(Oc2ncnc3scc(-c4ccc5ccccc5c4)c23)c(F)c1)c1cccn(-c2ccc(F)cc2)c1=O |  | 92.1% |  |  |  | inhibition [3]: < 50%
4 | Cc1coc2ncnc(Oc3ccc(NC(=O)c4cccn(-c5ccc(F)cc5)c4=O)cc3F)c12 | > 10 µM | 16.5% |  |  |  | 
5 | O=C(Nc1ccc(Oc2ncnc3scc(-c4ccc(-c5ccccc5)cc4)c23)c(F)c1)c1cccn(-c2ccc(F)cc2)c1=O |  | 80.4% |  |  |  | inhibition [3]: < 50%
6 | O=C(Nc1ccc(Oc2ncnc3sccc23)c(F)c1)c1cccn(-c2ccc(F)cc2)c1=O | > 10 µM | 14.3% | -6.5% | 5.3% | -12.8% | 
7 | O=C(Nc1ccc(Oc2ncnc3occ(-c4ccc(F)cc4)c23)c(F)c1)c1cccn(-c2ccc(F)cc2)c1=O | 0.31 µM | 80.9% | -5.8% | 76.3% | -4.7% | 
8 | O=C(Nc1ccc(Oc2ncnc3scc(-c4ccccc4)c23)c(F)c1)c1cccn(-c2ccc(F)cc2)c1=O | 0.0357 µM | 94.3% | 69.5% | 94.6% | -10.5% | IC50 [7]: > 10 µM; IC50 [8]: > 10 µM; IC50 [9]: > 10 µM; IC50 [10]: > 10 µM; IC50 [11]: > 10 µM; solubility [12]: Insoluble; IC50 [13]: > 10 µM; IC50 [14]: 0.0504 µM; bioavailability [15]: 5%; IC50 [16]: > 10 µM; IC50 [17]: > 10 µM; Activity [18]: Non-toxic; inhibition [19]: Active; IC50 [20]: > 10 µM; clearance [21]: 47.2 mL/min/kg; half-life [22]: 1.67 h; IC50 [23]: > 10 µM; IC50 [24]: > 10 µM; inhibition [25]: Active
9 | O=C(Nc1ccc(Oc2ncnc3scc(-c4ccc(F)c(F)c4)c23)c(F)c1)c1cccn(-c2ccc(F)cc2)c1=O | 0.0657 µM | 88.4% | 13.9% | 89.7% | -1.1% | 
10 | COc1ccc(-c2csc3ncnc(Oc4ccc(NC(=O)c5cccn(-c6ccc(F)cc6)c5=O)cc4F)c23)cc1 | 0.0465 µM | 90% | 91.1% | 94.3% | -10.1% | 
11 | Cc1ccc(-c2csc3ncnc(Oc4ccc(NC(=O)c5cccn(-c6ccc(F)cc6)c5=O)cc4F)c23)s1 | 0.042 µM | 85.5% | 60.6% | 95% | -2.3% | 
12 | COc1ccc(-c2csc3ncnc(Oc4ccc(NC(=O)c5cccn(-c6ccc(F)cc6)c5=O)cc4F)c23)cc1OC | 0.123 µM | 99.9% |  |  |  | 
13 | [N-]=[N+]=Nc1nc(Oc2ccc(NC(=O)c3cccn(-c4ccc(F)cc4)c3=O)cc2F)c2c(-c3ccccc3)coc2n1 | > 10 µM | 18.5% |  |  |  | 
14 | O=C(Nc1ccc(Oc2ncnc3scc(-c4ccc(C(F)(F)F)cc4)c23)c(F)c1)c1cccn(-c2ccc(F)cc2)c1=O | 0.191 µM | 83.8% |  |  |  | 
15 | CSc1nc(Oc2ccc(NC(=O)c3cccn(-c4ccc(F)cc4)c3=O)cc2F)c2c(-c3ccccc3)coc2n1 | > 10 µM | 33.4% | 2% | 14.9% | 10.3% | 
16 | COc1cc2nccc(Oc3ccc(NC(=S)NC(=O)Cc4ccccc4)cc3F)c2cc1OC |  |  |  |  |  | inhibition in vivo at 100 mg/kg [26]: 70%
17 | O=C(Nc1ccc(Oc2ncnc3sc(-c4ccccc4)cc23)c(F)c1)c1cccn(-c2ccc(F)cc2)c1=O | > 10 µM | 10.6% |  |  |  | 
18 | O=C(Nc1ccc(Oc2ncnc3sc4c(c23)CCCCC4)c(F)c1)c1cccn(-c2ccc(F)cc2)c1=O | > 10 µM | 23.4% |  |  |  | 
19 | CS(=O)(=O)c1nc(Oc2ccc(NC(=O)c3cccn(-c4ccc(F)cc4)c3=O)cc2F)c2c(-c3ccccc3)coc2n1 | > 10 µM | 36.7% |  |  |  | 
20 | O=C(Nc1ccc(Oc2ncnc3scc(-c4ccc(F)cc4)c23)c(F)c1)c1cccn(-c2ccc(F)cc2)c1=O | 0.068 µM | 71.9% | 30.8% | 92.2% | 12.9% | 
21 | O=C(Nc1ccc(Oc2ncnc3occ(-c4cccs4)c23)c(F)c1)c1cccn(-c2ccc(F)cc2)c1=O | > 10 µM | 46.6% | -9.3% | -5.4% | -12.1% | 
22 | O=C(Nc1ccc(Oc2ncnc3occ(-c4ccccc4)c23)c(F)c1)c1cccn(-c2ccc(F)cc2)c1=O | 0.0698 µM | 84.9% | 14.6% | 93.7% | -6.9% | 
23 | CNc1nc(Oc2ccc(NC(=O)c3cccn(-c4ccc(F)cc4)c3=O)cc2F)c2c(-c3ccccc3)coc2n1 |  | 78.2% |  |  |  | inhibition [3]: < 50%
24 | Cc1nc(Oc2ccc(NC(=O)c3cccn(-c4ccc(F)cc4)c3=O)cc2F)c2c(-c3cccs3)coc2n1 | > 10 µM | 24.3% | -2.8% | -9.7% | 0.6% | 
25 | Cc1nc(Oc2ccc(NC(=O)c3cccn(-c4ccc(F)cc4)c3=O)cc2F)c2c3c(sc2n1)CCCC3 | > 10 µM | 31.2% |  |  |  | 
